Laboratory results reported in ChEMBL document CHEMBL1158564, “Synthesis and biological evaluation of 1,4-diazepane derivatives as T-type calcium channel blockers” (Bioorg Med Chem Lett, 2010).
pIC50: −log10 of the molar value.

Experiments:
[1] = molecular target: T1, Voltage-dependent T-type calcium channel subunit alpha-1G (Homo sapiens, UniProt O43497); experiment: Inhibition of T-type calcium channel alpha1G expressed in human HEK293 cells assessed as inhibition of KCl-induced increase in calcium level at 10 uM after 60 mins by FDSS6000 assay
T1 sequence (O43497 whole entry): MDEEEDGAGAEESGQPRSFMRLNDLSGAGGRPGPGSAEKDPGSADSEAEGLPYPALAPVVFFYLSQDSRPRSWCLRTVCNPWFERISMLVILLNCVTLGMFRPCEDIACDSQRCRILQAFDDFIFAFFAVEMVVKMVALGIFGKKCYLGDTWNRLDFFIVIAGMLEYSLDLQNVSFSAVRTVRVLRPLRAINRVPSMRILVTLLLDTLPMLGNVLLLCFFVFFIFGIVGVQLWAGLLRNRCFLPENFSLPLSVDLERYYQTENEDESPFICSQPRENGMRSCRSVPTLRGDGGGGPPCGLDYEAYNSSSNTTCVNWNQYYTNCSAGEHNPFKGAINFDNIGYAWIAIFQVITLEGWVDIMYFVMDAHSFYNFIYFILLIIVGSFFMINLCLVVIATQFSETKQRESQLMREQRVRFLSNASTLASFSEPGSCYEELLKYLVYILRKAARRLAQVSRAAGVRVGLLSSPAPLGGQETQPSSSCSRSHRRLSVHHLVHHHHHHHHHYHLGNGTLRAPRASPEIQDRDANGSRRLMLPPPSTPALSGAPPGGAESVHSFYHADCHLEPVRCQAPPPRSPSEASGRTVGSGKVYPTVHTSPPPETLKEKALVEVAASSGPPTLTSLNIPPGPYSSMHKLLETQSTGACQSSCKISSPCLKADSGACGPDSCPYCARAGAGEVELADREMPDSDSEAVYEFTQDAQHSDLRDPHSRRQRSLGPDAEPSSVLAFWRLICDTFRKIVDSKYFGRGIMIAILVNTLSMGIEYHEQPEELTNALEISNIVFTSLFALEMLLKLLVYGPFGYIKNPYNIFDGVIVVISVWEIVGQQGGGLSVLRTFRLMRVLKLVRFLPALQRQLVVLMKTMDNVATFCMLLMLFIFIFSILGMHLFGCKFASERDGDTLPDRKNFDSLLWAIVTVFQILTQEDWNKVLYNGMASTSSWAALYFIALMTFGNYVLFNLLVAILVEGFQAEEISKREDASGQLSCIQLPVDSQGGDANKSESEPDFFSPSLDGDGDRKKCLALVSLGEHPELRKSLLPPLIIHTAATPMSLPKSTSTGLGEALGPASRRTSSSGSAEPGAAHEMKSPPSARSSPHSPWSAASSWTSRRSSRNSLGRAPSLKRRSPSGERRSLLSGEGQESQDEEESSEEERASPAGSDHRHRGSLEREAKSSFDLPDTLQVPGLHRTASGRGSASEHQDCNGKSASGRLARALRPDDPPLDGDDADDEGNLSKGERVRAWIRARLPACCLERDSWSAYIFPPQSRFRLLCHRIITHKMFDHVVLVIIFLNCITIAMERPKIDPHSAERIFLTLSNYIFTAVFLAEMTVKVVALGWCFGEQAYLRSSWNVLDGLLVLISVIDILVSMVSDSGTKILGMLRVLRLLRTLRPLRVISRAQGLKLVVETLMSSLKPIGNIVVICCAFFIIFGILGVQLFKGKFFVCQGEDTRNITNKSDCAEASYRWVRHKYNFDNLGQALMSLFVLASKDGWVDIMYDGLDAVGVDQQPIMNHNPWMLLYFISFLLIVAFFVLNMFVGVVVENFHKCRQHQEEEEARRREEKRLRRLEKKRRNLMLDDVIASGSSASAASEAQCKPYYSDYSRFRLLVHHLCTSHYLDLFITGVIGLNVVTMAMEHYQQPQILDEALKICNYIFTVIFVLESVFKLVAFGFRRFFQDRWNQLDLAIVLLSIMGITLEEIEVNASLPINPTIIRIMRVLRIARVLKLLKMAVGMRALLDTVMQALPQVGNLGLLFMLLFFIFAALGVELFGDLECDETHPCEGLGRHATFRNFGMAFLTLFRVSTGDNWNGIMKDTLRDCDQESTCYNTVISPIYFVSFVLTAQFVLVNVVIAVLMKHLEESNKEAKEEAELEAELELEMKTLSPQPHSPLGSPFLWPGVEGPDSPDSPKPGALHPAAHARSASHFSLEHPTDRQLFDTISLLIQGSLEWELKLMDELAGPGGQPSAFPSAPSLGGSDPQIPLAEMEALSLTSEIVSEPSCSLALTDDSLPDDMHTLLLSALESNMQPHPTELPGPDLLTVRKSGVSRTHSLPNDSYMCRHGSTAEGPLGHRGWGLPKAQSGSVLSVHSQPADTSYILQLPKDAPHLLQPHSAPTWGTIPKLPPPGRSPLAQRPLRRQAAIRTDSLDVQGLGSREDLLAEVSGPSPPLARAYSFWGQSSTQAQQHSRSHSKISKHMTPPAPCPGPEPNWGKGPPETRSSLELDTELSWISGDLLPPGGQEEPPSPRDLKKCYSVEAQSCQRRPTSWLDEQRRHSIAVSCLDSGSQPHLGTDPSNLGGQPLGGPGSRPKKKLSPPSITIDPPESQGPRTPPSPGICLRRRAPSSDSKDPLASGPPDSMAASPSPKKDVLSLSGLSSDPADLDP

[2] = molecular target: T1, Voltage-dependent T-type calcium channel subunit alpha-1G; experiment: Inhibition of T-type calcium channel alpha1G expressed in human HEK293 cells assessed as inhibition of peak currents by whole-cell patch-clamp method; format: cell-based
Method in brief: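 Whole-cell recording of α1G T-type Ca²⁺ currents, evoked every 15 s by a 50 ms depolarizing step from −100 mV to −30 mV. Peak-current inhibition was measured across compound concentrations. IC50 was obtained by fitting raw data to dose–response curves.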

[3] = molecular target: Voltage-gated inwardly rectifying potassium channel KCNH2 (Homo sapiens, UniProt Q12809); experiment: Inhibition of human ERG
Sequence of Voltage-gated inwardly rectifying potassium channel KCNH2 (Q12809 whole entry): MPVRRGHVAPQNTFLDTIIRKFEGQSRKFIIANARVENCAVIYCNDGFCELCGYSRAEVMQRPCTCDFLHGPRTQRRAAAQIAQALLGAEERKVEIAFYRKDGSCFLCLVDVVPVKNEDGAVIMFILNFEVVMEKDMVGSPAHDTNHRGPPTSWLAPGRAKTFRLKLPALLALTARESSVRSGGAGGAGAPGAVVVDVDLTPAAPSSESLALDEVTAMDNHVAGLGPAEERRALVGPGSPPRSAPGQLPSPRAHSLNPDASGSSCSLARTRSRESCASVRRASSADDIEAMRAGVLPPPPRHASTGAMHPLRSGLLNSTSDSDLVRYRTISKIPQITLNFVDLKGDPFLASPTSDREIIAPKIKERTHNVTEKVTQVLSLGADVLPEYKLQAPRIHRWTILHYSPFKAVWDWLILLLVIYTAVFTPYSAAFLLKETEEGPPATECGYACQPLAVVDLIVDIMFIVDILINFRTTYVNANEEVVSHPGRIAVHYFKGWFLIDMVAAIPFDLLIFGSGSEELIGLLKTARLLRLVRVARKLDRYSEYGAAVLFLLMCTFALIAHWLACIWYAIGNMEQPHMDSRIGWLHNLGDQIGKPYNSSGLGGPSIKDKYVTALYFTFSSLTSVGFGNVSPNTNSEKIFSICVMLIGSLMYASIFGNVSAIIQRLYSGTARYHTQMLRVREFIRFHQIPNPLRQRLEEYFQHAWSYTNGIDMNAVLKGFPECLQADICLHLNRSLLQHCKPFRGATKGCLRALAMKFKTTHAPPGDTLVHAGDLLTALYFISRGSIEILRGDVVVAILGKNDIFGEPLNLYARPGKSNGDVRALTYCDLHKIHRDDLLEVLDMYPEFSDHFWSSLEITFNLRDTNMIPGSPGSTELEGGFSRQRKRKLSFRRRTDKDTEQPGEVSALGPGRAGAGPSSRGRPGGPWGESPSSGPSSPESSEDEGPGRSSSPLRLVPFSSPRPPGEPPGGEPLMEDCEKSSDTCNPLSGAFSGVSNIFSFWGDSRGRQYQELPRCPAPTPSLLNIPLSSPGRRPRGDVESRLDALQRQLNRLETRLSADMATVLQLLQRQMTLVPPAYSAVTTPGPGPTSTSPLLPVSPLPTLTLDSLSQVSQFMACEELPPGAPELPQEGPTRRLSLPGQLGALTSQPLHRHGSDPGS

[4] = Oral bioavailability in rat; format: ADME, organism-based; conditions: in vivo
Method in brief: (§1)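 Rat plasma pharmacokinetics after intravenous (n = 4) or oral (n = 3) dosing. Brain-to-plasma ratio, Cmax, Tmax, half-life, Vdss and oral bioavailability were derived per route. Values are given as mean with standard deviation.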

[5] = Cmax in po dosed rat; format: ADME, organism-based; set-up: route oral; conditions: in vivo
Method in brief: as §1

[6] = Half life in po dosed rat; format: ADME, organism-based; conditions: in vivo
Method in brief: as §1

[7] = Tmax in po dosed rat; format: ADME, organism-based; conditions: in vivo
Method in brief: as §1

[8] = molecular target: Voltage-dependent N-type calcium channel subunit alpha-1B (Homo sapiens, UniProt Q00975); experiment: Inhibition of N-type calcium channel Alpha-1B
[9] = Volume of distribution at steady state in iv dosed rat; format: ADME, organism-based; conditions: in vivo, read-out: Vdss
Method in brief: as §1

[10] = Half life in iv dosed rat; format: ADME, organism-based; conditions: in vivo
Method in brief: as §1

[11] = Ratio of drug level in brain to plasma in iv dosed rat; format: ADME, organism-based; conditions: read-out: BPR
Method in brief: as §1

[12] = Ratio of drug level in brain to plasma in po dosed rat; format: ADME, organism-based; conditions: read-out: BPR
Method in brief: as §1

Row | Compound | inhibition [1] [%] | also measured
1 | COc1ccccc1NCC(=O)N1CCCN(Cc2nc3ccccc3[nH]2)CC1 | 8.29 | 
2 | O=C(CNc1cccc(Cl)c1)N1CCCN(Cc2nc3ccccc3[nH]2)CC1 | 40.9 | 
3 | CCc1cccc(CC)c1NCC(=O)N1CCCN(Cc2nc3ccccc3[nH]2)CC1 | 62.4 | pIC50 [2]: 5.40
4 | COc1ccc(NC(=O)CN2CCCN(Cc3nc4ccccc4[nH]3)CC2)cc1 | 32.4 | 
5 | COc1ccc(NCC(=O)N2CCCN(Cc3nc4ccccc4[nH]3)CC2)cc1 | 0.92 | 
6 | O=C(CNc1cccc(F)c1)N1CCCN(Cc2nc3ccccc3[nH]2)CC1 | 7.52 | 
7 | O=C(CNc1ccccc1F)N1CCCN(Cc2nc3ccccc3[nH]2)CC1 | 22.3 | 
8 | Cc1ccc(NCC(=O)N2CCCN(Cc3nc4ccccc4[nH]3)CC2)cc1 | 16.4 | 
9 | Cc1ccc(NC(=O)CN2CCCN(Cc3nc4ccccc4[nH]3)CC2)cc1C | 56.2 | pIC50 [2]: 5.62
10 | O=C(CNc1ccc(F)cc1)N1CCCN(Cc2nc3ccccc3[nH]2)CC1 | 12.8 | 
11 | Cc1cccc(NCC(=O)N2CCCN(Cc3nc4ccccc4[nH]3)CC2)c1 | 8.48 | 
12 | Cc1ccc(NCC(=O)N2CCCN(Cc3nc4ccccc4[nH]3)CC2)cc1C | 16.5 | 
13 | COc1cccc(NCC(=O)N2CCCN(Cc3nc4ccccc4[nH]3)CC2)c1 | 1.54 | 
14 | O=C(CNc1ccccc1C(F)(F)F)N1CCCN(Cc2nc3ccccc3[nH]2)CC1 | 66 | pIC50 [2]: 5.50; pIC50 [3]: 5.88
15 | Cc1ccc(NCC(=O)N2CCCN(Cc3nc4ccccc4[nH]3)CC2)c(C)c1 | 21.1 | 
16 | O=C(CN1CCCN(Cc2nc3ccccc3[nH]2)CC1)Nc1ccc(C(F)(F)F)cc1 | 60.7 | bioavailability [4]: 43.4%; Cmax [5]: 2280 ng/mL; half-life [6]: 4.34 h; pIC50 [2]: 5.91; Tmax [7]: 2 h; pIC50 [8]: 4.54; Vd [9]: 2.33 L/kg; half-life [10]: 5.67 h; pIC50 [3]: 5.30; Kp [11]: 0.438; Kp [12]: 0.105
17 | O=C(CNc1cccc(C(F)(F)F)c1)N1CCCN(Cc2nc3ccccc3[nH]2)CC1 | 27.3 | 
18 | O=C(CN1CCCN(Cc2nc3ccccc3[nH]2)CC1)Nc1cccc(C(F)(F)F)c1 | 60.1 | 
19 | Cc1cccc(C)c1NCC(=O)N1CCCN(Cc2nc3ccccc3[nH]2)CC1 | 29.5 | 
20 | O=C(CNc1ccc(C(F)(F)F)cc1)N1CCCN(Cc2nc3ccccc3[nH]2)CC1 | 28.2 | 
21 | COCC(=O)O[C@]1(CCN(C)CCCc2nc3ccccc3[nH]2)CCc2cc(F)ccc2[C@@H]1C(C)C [MIBEFRADIL] |  | pIC50 [8]: 5.87
22 | Cc1ccccc1NCC(=O)N1CCCN(Cc2nc3ccccc3[nH]2)CC1 | 7.04 | 
23 | O=C(CNc1ccc(Cl)cc1)N1CCCN(Cc2nc3ccccc3[nH]2)CC1 | 36.9 | 
24 | CCc1cccc(CC)c1NC(=O)CN1CCCN(Cc2nc3ccccc3[nH]2)CC1 | 57.4 | pIC50 [2]: 5.68

Now from value to molecule, other results behind:

Row | inhibition [1] [%] | Compound | also measured
25 | 54.8 | Cc1cccc(NC(=O)CN2CCCN(Cc3nc4ccccc4[nH]3)CC2)c1 | 
26 | 59.1 | COc1ccccc1NC(=O)CN1CCCN(Cc2nc3ccccc3[nH]2)CC1 | pIC50 [2]: 4.90
27 | 41.7 | O=C(CN1CCCN(Cc2nc3ccccc3[nH]2)CC1)Nc1ccccc1C(F)(F)F | 
28 | 56.8 | O=C(CN1CCCN(Cc2nc3ccccc3[nH]2)CC1)Nc1ccccc1Cl | pIC50 [2]: 5.83
29 | 46.6 | O=C(CN1CCCN(Cc2nc3ccccc3[nH]2)CC1)Nc1ccc(F)cc1 | 
30 | 47.6 | Cc1ccc(NC(=O)CN2CCCN(Cc3nc4ccccc4[nH]3)CC2)c(C)c1 | 
31 | 51.3 | O=C(CN1CCCN(Cc2nc3ccccc3[nH]2)CC1)Nc1ccc(Cl)cc1 | 
32 | 39.8 | Cc1cccc(C)c1NC(=O)CN1CCCN(Cc2nc3ccccc3[nH]2)CC1 | 
33 | 32.4 | O=C(CN1CCCN(Cc2nc3ccccc3[nH]2)CC1)Nc1ccccc1F | 
34 | 46.4 | O=C(CN1CCCN(Cc2nc3ccccc3[nH]2)CC1)Nc1cccc(F)c1 | 
35 | 41.7 | O=C(CN1CCCN(Cc2nc3ccccc3[nH]2)CC1)Nc1cccc(Cl)c1 | 
36 | 51.8 | Cc1ccccc1NC(=O)CN1CCCN(Cc2nc3ccccc3[nH]2)CC1 | 
37 | 46.1 | COc1cccc(NC(=O)CN2CCCN(Cc3nc4ccccc4[nH]3)CC2)c1 | 
38 | 44.8 | Cc1ccc(NC(=O)CN2CCCN(Cc3nc4ccccc4[nH]3)CC2)cc1 | 
39 | 32.2 | O=C(CNc1ccccc1Cl)N1CCCN(Cc2nc3ccccc3[nH]2)CC1 | 
